The values below come from ChEMBL document CHEMBL1126976, “Hybrids of antibiotics inhibiting protein synthesis. Synthesis and biological activity” (1993).

Values after ≈ are worked out from the molar mass of the structure shown. Bounds are passed on as bounds.

The test system of one assay is Escherichia coli. As to the kind of experiment: The compound was tested for minimum inhibitory concentration required for inhibition of microbial growth in Escherichia coli at the Upjohn culture. It counts as functional. The method, boiled down:
(§1)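 Agar dilution in brain heart infusion agar with serial 2-fold compound dilutions. Organisms grown overnight on BHIA at 35 °C aerobically and suspended in TSB to 0.5 McFarland. The suspension is diluted 1:20 and spotted as 1-μL drops (~10^4 CFU). Plates incubated 18 h at 35 °C. MIC is the lowest concentration preventing visible growth.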

For another assay, the system named is Klebsiella pneumoniae. Briefly: The compound was tested for minimum inhibitory concentration required for inhibition of microbial growth in Klebsiella pneumoniae at the Upjohn culture. It counts as functional. The method, boiled down: as §1
Assay [1] relates to Pseudomonas aeruginosa. As to the kind of experiment: The compound was tested for minimum inhibitory concentration required for inhibition of microbial growth in Pseudomonas aeruginosa at the Upjohn culture 95. It counts as functional. The method, boiled down: as §1
In assay [2] the test system is Staphylococcus aureus. As to the kind of experiment: The compound was tested for minimum inhibitory concentration required for inhibition of microbial growth in staphylococcus aureus at the Upjohn culture 6685. It counts as functional. The method, boiled down:
as §1

Assay [3] has as its system Staphylococcus aureus. As to the kind of experiment: The compound was tested for minimum inhibitory concentration required for inhibition of microbial growth in staphylococcus aureus at the Upjohn culture 6690. It counts as functional. The gist of the method: as §1
The subject of another assay is Streptococcus pyogenes. As to the kind of experiment: The compound was tested for minimum inhibitory concentration required for inhibition of microbial growth in Streptococcus pyogenes at the Upjohn culture. In kind it is functional. The method, boiled down: as §1
Assay [4] is described as follows: The compound was tested for minimum inhibitory concentration required for inhibition of microbial growth in Salmonella schottmuelleri. In kind it is functional. The method, boiled down: as §1
For assay [5], the system named is Staphylococcus aureus. Briefly: The compound was tested for minimum inhibitory concentration required for inhibition of microbial growth in staphylococcus aureus at the Upjohn culture 76. In kind it is functional. The method, boiled down:
as §1

Assay [6] relates to Saccharomyces cerevisiae. As to the kind of experiment: The compound was tested for inhibition of Polyphenylalanine synthesis in Saccharomyces cerevisiae ribosome system at concentration of 1*10e-3 M; values are per cent of control.
In assay [7] the test system is Saccharomyces cerevisiae. Briefly: The compound was tested for inhibition of Polyphenylalanine synthesis in Saccharomyces cerevisiae ribosome system at concentration of 1*10e-4 M; values are per cent of control.
Assay [8] relates to Saccharomyces cerevisiae. Briefly: The compound was tested for inhibition of Polyphenylalanine synthesis in Saccharomyces cerevisiae ribosome system at concentration of 1*10e-5 M; values are per cent of control.
Assay [9] is filed under the species Rattus norvegicus. Briefly: The compound was tested for inhibition of Puromycin reaction with hybrid antibiotics in a rat liver ribosome system concentrations of 2*10e-4 M; values are per cent of control.
Assay [10] is filed under the species Rattus norvegicus. As to the kind of experiment: The compound was tested for inhibition of Puromycin reaction with hybrid antibiotics in a rat liver ribosome system concentrations at 1*10e-3 M; values are per cent of control.
The subject of assay [11] is Pseudomonas aeruginosa. As to the kind of experiment: The compound was tested for minimum inhibitory concentration required for inhibition of microbial growth in Pseudomonas aeruginosa at the Upjohn culture 6676. It counts as functional. The method, boiled down:
as §1

The next assay has as its system Streptococcus pneumoniae. As to the kind of experiment: The compound was tested for minimum inhibitory concentration required for inhibition of microbial growth in Streptococcus pneumoniae at the Upjohn culture. It counts as functional. The gist of the method: as §1
The next assay concerns Enterococcus faecalis. As to the kind of experiment: The compound was tested for minimum inhibitory concentration required for inhibition of microbial growth in Enterococcus faecalis at the Upjohn culture. In kind it is functional. The method, boiled down: as §1
The species entered for assay [12] is Rattus norvegicus. As to the kind of experiment: The compound was tested for inhibition of Puromycin reaction with hybrid antibiotics in a rat liver ribosome system concentrations of 2*10e-4 M; values are per cent of control. The source holds these as a separate data set.
The species named for assay [13] is Rattus norvegicus. Briefly: The compound was tested for inhibition of Puromycin reaction with hybrid antibiotics in a rat liver ribosome system concentrations at 1*10e-3 M; values are per cent of control. This is another data set of the same source.

Turning to `CCCC1CC(C(=O)NC(CO)C(O)c2ccc([N+](=O)[O-])cc2)N(C)C1` (centres undefined), the minimal inhibitory concentration (MIC) is > 800 µg/mL in the assay on Escherichia coli; 800 µg/mL (≈ 2190 µM) with Klebsiella pneumoniae; > 800 µg/mL with Pseudomonas aeruginosa [1]; 800 µg/mL (≈ 2190 µM) against Staphylococcus aureus [2]; > 800 µg/mL against Staphylococcus aureus [3]; 200 µg/mL (≈ 547 µM) with Streptococcus pyogenes. For the same compound, the minimum inhibitory concentration (MIC) in [4] is > 800 µg/mL; with Staphylococcus aureus [5], 800 µg/mL (≈ 2190 µM).
As to `Cc1nc(O)nc(O)c1/C=C/C(=O)N[C@H]1[C@@H](O)[C@H](n2cnc3c(N(C)C)ncnc32)O[C@@H]1CO`, the level, % of control was 95.7% in the assay with Saccharomyces cerevisiae [6]; 95.8% in the assay on Saccharomyces cerevisiae [7]; 106% in the assay on Saccharomyces cerevisiae [8]; 69% in the assay filed under Rattus norvegicus [9]; 76% in the assay listed under Rattus norvegicus [10].
For the compound `Cc1nc(O)nc(O)c1/C=C/C(=O)NC(CO)C(O)c1ccc([N+](=O)[O-])cc1` (centres undefined), the MIC against Escherichia coli, in the assay on Klebsiella pneumoniae, in the assay on Pseudomonas aeruginosa [11], in the assay with Pseudomonas aeruginosa [1], against Staphylococcus aureus [2] and in the assay with Staphylococcus aureus [3] was > 400 µg/mL in each case. The minimal inhibitory concentration (MIC) against Streptococcus pneumoniae was > 400 µg/mL; against Streptococcus pyogenes it was 50 µg/mL (≈ 128 µM); in assay [4], > 400 µg/mL; in the assay with Enterococcus faecalis it was > 400 µg/mL; with Staphylococcus aureus [5], > 400 µg/mL.
In the case of `CSC[S@@+]([O-])CC(CO)NC(=O)/C=C/c1c(C)[nH]c(=O)[nH]c1=O` (some centres undefined), the values for the level, % of control with Saccharomyces cerevisiae [6], with Saccharomyces cerevisiae [7] and in the assay on Saccharomyces cerevisiae [8] were 15.5%, 30.3% and 44.1%, respectively.
Turning to `CSC1OC(C(NC(=O)/C=C/c2c(C)nc(O)nc2O)C(C)O)C(O)C(O)C1O` (centres undefined), the MIC against Escherichia coli, in the assay with Klebsiella pneumoniae, against Pseudomonas aeruginosa [11], with Pseudomonas aeruginosa [1], in the assay with Staphylococcus aureus [2] and in the assay with Staphylococcus aureus [3] was > 400 µg/mL each time. The MIC (in the assay with Streptococcus pneumoniae; in the assay on Streptococcus pyogenes; in [4]; in the assay with Enterococcus faecalis; against Staphylococcus aureus [5]) was > 400 µg/mL in each case. In addition, the level, % of control worked out at 93.4% with Saccharomyces cerevisiae [6]; 97.7% in the assay on Saccharomyces cerevisiae [7]; 101% in the assay on Saccharomyces cerevisiae [8]; 90% in the assay filed under Rattus norvegicus [12]; 91% in the assay filed under Rattus norvegicus [13].
Take `CCC[C@@H]1C[C@@H](C(=O)N[C@@H]([C@H]2O[C@H](SC)[C@H](O)[C@@H](O)[C@H]2O)[C@@H](C)O)N(C)C1` [LINCOMYCIN]: the minimal inhibitory concentration (MIC) against Escherichia coli was > 400 µg/mL; against Klebsiella pneumoniae, 400 µg/mL (≈ 984 µM); against Pseudomonas aeruginosa [11] it was > 400 µg/mL; against Pseudomonas aeruginosa [1] it was > 400 µg/mL; against Staphylococcus aureus [2] it was > 400 µg/mL; with Staphylococcus aureus [3], 0.78 µg/mL (≈ 1.92 µM). Besides, the MIC against Streptococcus pneumoniae was 0.78 µg/mL (≈ 1.92 µM); in the assay on Streptococcus pyogenes it was 0.2 µg/mL (≈ 0.492 µM); in assay [4], > 800 µg/mL; with Enterococcus faecalis, 50 µg/mL (≈ 123 µM); in the assay on Staphylococcus aureus [5], 0.78 µg/mL (≈ 1.92 µM).
For the compound `CSC1OC(C(NC(=O)C(Cl)Cl)C(C)O)C(O)C(O)C1O` (centres undefined), the MIC with Escherichia coli is > 400 µg/mL; in the assay with Klebsiella pneumoniae, > 400 µg/mL; in the assay on Pseudomonas aeruginosa [11], > 400 µg/mL; against Pseudomonas aeruginosa [1], > 400 µg/mL; with Staphylococcus aureus [2] it was > 400 µg/mL; against Staphylococcus aureus [3] it was 50 µg/mL (≈ 137 µM). Further, the minimum inhibitory concentration (MIC) against Streptococcus pneumoniae was 25 µg/mL (≈ 68.6 µM); against Streptococcus pyogenes, 6.25 µg/mL (≈ 17.2 µM); in assay [4], > 400 µg/mL; against Enterococcus faecalis, > 400 µg/mL; against Staphylococcus aureus [5] it was 50 µg/mL (≈ 137 µM). Also, the level, % of control in the assay with Saccharomyces cerevisiae [6] was 96.8%; with Saccharomyces cerevisiae [7] it was 90.9%; with Saccharomyces cerevisiae [8], 97.3%.
Turning to `O=C(N[C@H](CO)[C@H](O)c1ccc([N+](=O)[O-])cc1)C(Cl)Cl` [CHLORAMPHENICOL], the minimal inhibitory concentration (MIC) in the assay on Escherichia coli was 3.12 µg/mL (≈ 9.66 µM); in the assay with Klebsiella pneumoniae, 3.12 µg/mL (≈ 9.66 µM); against Pseudomonas aeruginosa [11], 200 µg/mL (≈ 619 µM); in the assay with Pseudomonas aeruginosa [1] it was 100 µg/mL (≈ 309 µM); with Staphylococcus aureus [2] it was 6.25 µg/mL (≈ 19.3 µM); with Staphylococcus aureus [3], 50 µg/mL (≈ 155 µM). The MIC with Streptococcus pneumoniae came out at 3.12 µg/mL (≈ 9.66 µM); against Streptococcus pyogenes, 3.12 µg/mL (≈ 9.66 µM); in assay [4], 6.25 µg/mL (≈ 19.3 µM); against Enterococcus faecalis it was 6.25 µg/mL (≈ 19.3 µM); against Staphylococcus aureus [5] it was 6.25 µg/mL (≈ 19.3 µM).
